From ChEMBL document CHEMBL5352499, “Differentiating Inhibition Selectivity and Binding Affinity of Isocitrate Dehydrogenase 1 Variant Inhibitors” (J Med Chem, 2023)
Blank lines part the entries; values can stand above or below the compound they belong to. The source made the active and inactive calls. The calls are words filed in the database; no cut-off is given here.

Tests used:
[1] = Selectivity index, ratio of IC50 for recombinant wildtype IDH1 expressed in Escherichia coli BL21(DE3) pLysS cells to IC50 for recombinant IDH1 R132H mutant (unknown origin) expressed in Escherichia coli BL21(DE3) pLysS cells
[2] = biological target: T1, Isocitrate dehydrogenase [NADP] cytoplasmic (Homo sapiens, UniProt O75874); settings: dose 3-100 µM
T1 sequence (O75874 whole entry): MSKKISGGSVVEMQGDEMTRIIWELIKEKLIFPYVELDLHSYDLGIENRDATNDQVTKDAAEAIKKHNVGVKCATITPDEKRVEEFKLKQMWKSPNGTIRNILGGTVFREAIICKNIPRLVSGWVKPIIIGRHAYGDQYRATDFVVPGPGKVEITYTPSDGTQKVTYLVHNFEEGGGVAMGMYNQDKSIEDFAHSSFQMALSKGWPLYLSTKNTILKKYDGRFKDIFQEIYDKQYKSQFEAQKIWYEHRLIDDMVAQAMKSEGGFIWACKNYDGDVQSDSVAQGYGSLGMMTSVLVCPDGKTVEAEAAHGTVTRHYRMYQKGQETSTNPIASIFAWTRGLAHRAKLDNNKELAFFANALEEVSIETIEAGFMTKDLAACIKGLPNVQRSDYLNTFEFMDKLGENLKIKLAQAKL

[3] = system: Isocitrate dehydrogenase [NADP] cytoplasmic (Homo sapiens), O75874 [R132H]; settings: dose 3-100 µM
Chain of Isocitrate dehydrogenase [NADP] cytoplasmic (Homo sapiens), O75874 [R132H] (O75874 whole entry R132H): as the sequence (O75874 whole entry) above, with R132H counted along it

[4] = biological target: T2, Isocitrate dehydrogenase [NADP] cytoplasmic (Homo sapiens, UniProt O75874, R132H); test: Inhibition of recombinant IDH1 R132H mutant (unknown origin) expressed in Escherichia coli BL21(DE3) pLysS cells using 2OG as substrate assessed as 2OG conversion to 2HG incubated for 60 mins in presence of NADPH by spectrophotometric analysis
T2 sequence (O75874 2-414 R132H limits assumed): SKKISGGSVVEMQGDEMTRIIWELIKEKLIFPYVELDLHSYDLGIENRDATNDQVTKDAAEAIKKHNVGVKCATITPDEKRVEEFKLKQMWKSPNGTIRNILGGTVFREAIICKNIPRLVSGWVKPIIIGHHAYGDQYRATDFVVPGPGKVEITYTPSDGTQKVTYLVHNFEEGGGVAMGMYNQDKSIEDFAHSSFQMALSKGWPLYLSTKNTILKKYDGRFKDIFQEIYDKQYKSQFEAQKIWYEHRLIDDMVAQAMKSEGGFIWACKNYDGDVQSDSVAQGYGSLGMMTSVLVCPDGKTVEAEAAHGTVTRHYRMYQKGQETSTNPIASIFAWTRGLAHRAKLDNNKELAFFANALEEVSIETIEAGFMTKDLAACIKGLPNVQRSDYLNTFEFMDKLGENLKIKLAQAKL

[5] = biological target: T2, Isocitrate dehydrogenase [NADP] cytoplasmic; test: Binding affinity to human recombinant IDH1 R132H mutant expressed in Escherichia coli BL21(DE3) pLysS cells assessed as dissociation constant by non-denaturing mass spectroscopic analysis
[6] = system: Isocitrate dehydrogenase [NADP] cytoplasmic (Homo sapiens), O75874 [R132H]; settings: dose 42.0 µM
[7] = biological target: T1, Isocitrate dehydrogenase [NADP] cytoplasmic; test: Binding affinity to human recombinant IDH1 expressed in Escherichia coli BL21(DE3) pLysS cells assessed as dissociation constant by non-denaturing mass spectroscopic analysis
[8] = system: Isocitrate dehydrogenase [NADP] cytoplasmic (Homo sapiens), O75874 [R132H]; test: Binding affinity to recombinant IDH1 R132H mutant (unknown origin) expressed in Escherichia coli BL21(DE3) pLysS cells incubated in presence of MgCl2 by ITC assay
Procedure, shortened: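 IDH1 R132H homodimer in 50 mM tris–HCl, pH 7.5; 40 μM protein in cell (4% v/v DMSO) titrated at 25 °C with 200 or 400 μM compound (2% or 4% DMSO), 19 injections (0.4 μL, then 2.0 μL × 18, 150 s spacing), 750 rpm; thermodynamic parameters from fitted isotherm.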

[9] = biological target: T1, Isocitrate dehydrogenase [NADP] cytoplasmic; test: Binding affinity to recombinant IDH1 (unknown origin) expressed in Escherichia coli BL21(DE3) pLysS cells incubated in presence of MgCl2 by ITC assay
Procedure, shortened: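 Homodimeric wt IDH1 in 50 mM tris–HCl, pH 7.5; cell 40 μM protein (4% v/v DMSO), titrant 200 or 400 μM compound (2% or 4% DMSO). 25 °C, stirring 750 rpm, 19 injections (0.4 μL then 18 × 2.0 μL, 150 s apart); thermodynamic parameters fitted from the heats.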

[10] = system: Isocitrate dehydrogenase [NADP] cytoplasmic (Homo sapiens), O75874 [R132H]; test: Binding affinity to recombinant IDH1 R132H mutant (unknown origin) expressed in Escherichia coli BL21(DE3) pLysS cells incubated in presence of MgCl2 by NMR analysis
[11] = biological target: T1, Isocitrate dehydrogenase [NADP] cytoplasmic; test: Binding affinity to recombinant wildtype IDH1 (unknown origin) expressed in Escherichia coli BL21(DE3) pLysS cells incubated in presence of MgCl2 by NMR analysis

ΔTm [2]: 8.1 °C | ΔTm [3]: 6.6 °C | IC50 [4]: 0.073 µM
Structure (SMILES): Cc1ccccc1C(C(=O)NC1CCCCC1)N(C(=O)Cn1cnc2ccccc21)c1cccc(F)c1 (stereo not drawn)
Ratio IC50 [1]: > 556

Kd [5]: 98 µM
Structure (SMILES): Cc1ccccc1C(C(=O)NC1CCCCC1)N(C(=O)Cn1ccnc1C)c1cccc(F)c1 (stereo not drawn)

ΔTm [6]: 11.2 °C | ΔTm [3]: 11.7 °C
Structure (SMILES): CC(=O)N1CCN(Cc2ccc([C@H](C)Nc3nccc(N4C(=O)OC[C@@H]4C(C)C)n3)cc2)CC1

Kd [7]: 24 µM | Activity [8]: Active | Activity [9]: Active | Kd [5]: 23 µM | Activity [10]: Active | Activity [11]: Active
Structure (SMILES): COc1c(C)cc(NC(=O)c2nn(Cc3ccc(F)cc3)c3c2CN(C(=O)c2ccc[nH]2)C[C@]3(C)C(N)=O)cc1C
